Measured values: ChEMBL document CHEMBL1140926, “Novel indazole non-nucleoside reverse transcriptase inhibitors using molecular hybridization based on crystallographic overlays” (J Med Chem, 2009)

Key:
[1] = Metabolic stability in human liver microsomes assessed as half life; type: ADME, Microsome
[2] = molecular target: Human immunodeficiency virus type 1 reverse transcriptase (Human immunodeficiency virus 1, UniProt Q72547, Y181C); experiment: Inhibition of RNA-dependent DNA polymerase activity of HIV1 reverse transcriptase Y181C mutant
[3] = molecular target: Human immunodeficiency virus type 1 reverse transcriptase (Human immunodeficiency virus 1, UniProt Q72547, K103N); experiment: Inhibition of RNA-dependent DNA polymerase activity of HIV1 reverse transcriptase K103N mutant
[4] = Cytotoxicity against human HeLaP4 cells; type: cell-based
[5] = system: Human immunodeficiency virus 1; experiment: Antiviral activity against HIV1 NL4-3 in HeLaP4 reporter cell assessed as virus replication by FluorAceTM beta-galactosidase reporter assay; type: functional, organism-based; conditions: Human immunodeficiency virus 1, NL4-3, HeLaP4
Outline: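 Antiviral IC50 reported as the geometric mean of at least three independent experiments, with standard deviation given.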

[6] = Metabolic stability in human hepatocytes assessed as half life; type: ADME, cell-based, Liver, Hepatocyte
[7] = molecular target: Human immunodeficiency virus type 1 reverse transcriptase (Human immunodeficiency virus 1, UniProt Q72547); experiment: Inhibition of RNA-dependent DNA polymerase activity of wild type HIV1 reverse transcriptase

SMILES	half-life [1] [h]	IC50 [2] [nM]	IC50 [3] [nM]	CC50 [4] [nM]	IC50 [5] [nM]	half-life [6] [h]	IC50 [7] [nM]
CCc1n[nH]c2ccc(F)c(Oc3cc(C#N)cc(C#N)c3)c12	> 2	32	183	> 100000	4.6	> 6	25
Cc1n[nH]c2c(CO)ccc(Oc3cc(C#N)cc(C#N)c3)c12	> 2	–	1270	> 100000	14	0.183	71
Cc1n[nH]c2ccc(Cl)c(Oc3cc(C#N)cc(C#N)c3)c12	–	–	–	–	–	–	399
CCc1n[nH]c2cccc(Oc3cc(C#N)cc(C#N)c3)c12	–	–	–	–	–	–	112
COCc1n[nH]c2cccc(Oc3cc(C#N)cc(C#N)c3)c12	–	–	–	–	–	–	1670
CC(C)c1nc(COC(N)=O)n(Cc2ccncc2)c1Sc1cc(Cl)cc(Cl)c1 [CAPRAVIRINE]	0.125	–	–	–	0.5	–	–
CNCc1n[nH]c2cccc(Oc3cc(C#N)cc(C#N)c3)c12	–	–	–	–	–	–	> 30000
O=C1Nc2ccc(Cl)cc2[C@@](C#CC2CC2)(C(F)(F)F)O1 [EFAVIRENZ]	–	–	–	–	0.4	–	–
Cc1n[nH]c2ccc(F)c(Oc3cc(C#N)cc(C#N)c3)c12	> 2	145	–	> 100000	14	> 6	50
Cc1n[nH]c2cccc(Oc3cc(C#N)cc(C#N)c3)c12	–	–	–	–	–	–	332
